Results as given in the EternaBench riboswitch data.

Tested on: MS2 coat protein
Test: apparent Kd, MS2 coat protein; higher = weaker binding; RNA-MaP array
Method in brief: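 The designed RNAs, transcribed from sequenced DNA templates on an Illumina sequencing chip, were incubated with fluorescently labeled MS2 coat protein at room temperature. Protein ranged from 1.5 nM to 3 μM, with 0.8–1.5 h incubation at the lowest and 10–20 min at the highest concentrations, in Tris-HCl pH 7.5 buffer with KCl, MgCl2, BSA, DTT, tRNA and Tween20, with or without input ligand. The median of per-cluster binding-curve fits gives the apparent Kd, and designs measured on fewer than 10 clusters were excluded.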

[1] = designed as: OFF switch for flavin mononucleotide, no ligand
[2] = ligand present: flavin mononucleotide, designed as: OFF switch for flavin mononucleotide
[3] = designed as: ON switch for tryptophan, no ligand
[4] = ligand present: tryptophan, designed as: ON switch for tryptophan
[5] = designed as: ON switch for theophylline, no ligand
[6] = ligand present: theophylline, designed as: ON switch for theophylline
[7] = designed as: ON switch for flavin mononucleotide, no ligand
[8] = ligand present: flavin mononucleotide, designed as: ON switch for flavin mononucleotide
[9] = designed as: OFF switch for tryptophan, no ligand
[10] = ligand present: tryptophan, designed as: OFF switch for tryptophan
[11] = designed as: OFF switch for theophylline, no ligand
[12] = ligand present: theophylline, designed as: OFF switch for theophylline

Sequence | apparent Kd [1] | apparent Kd [2] | apparent Kd [7] | apparent Kd [8] | also measured
AAGCGACGUGACGCCUACAUGAGGAUCACCCAUGUAUGAAACAGAAGGUCCCGGAACCUUUACCGGAAGGAUAUGUAUCGUGCU | 0.00918 µM | 0.00778 µM |  |  | 
AAGCUCUCAGGAUAUACAUGAGGAUCACCCAUGUGGUCGUAUUUAAAGUGGAGCAGCAGUAGAAGGGAGGCGAC | 0.0245 µM | 0.0204 µM |  |  | 
AAGGACAUGAGGAUCACCCAUGUAGAGGAGCGAGGACCGGUACGGCCGCCACUCGGUGACAUUCGAUAAUGCCGAAUAAGACAUC |  |  |  |  | apparent Kd [3]: 0.0236 µM; apparent Kd [4]: 0.0226 µM
AAUAAGAGCUCGGAUACCAGCGAAAACAGGCACAUGAGGAUCACCCAUGUUAACGCACUGCGCCCUUGGCAGCCGCACGUGUGUC |  |  |  |  | apparent Kd [5]: 0.0251 µM; apparent Kd [6]: 0.012 µM
AAUACAAAACAUGAGGAUCACCCAUGUCCCGAGACUAAACUAAGAAGGUGACCAACCAAAAGGGUCAAGGAUAUUAGGAUCUAU |  |  | 0.0289 µM | 0.0134 µM | 
AAUGACAUGAGGAUCACCCAUGUCCAUCUAAGCUCGGGUCUGCAGGAUAUUCCCGUGGGAUUAGGGAAGAAGGGCAGUGAUUGU |  |  | 0.014 µM | 0.00702 µM | 
AAUGCGAGACUAGGAUAUUGCAUUCAACUCGUGCAAGAAGGAGUCGUUUCAUACAUGAGGAUCACCCAUGUCCAUAUUUCUCAA |  |  | 0.0145 µM | 0.00744 µM | 
AAUGGGUGAGAUCGUUUCAACAUGAGGAUCACCCAUGUUGACAGAAGGAGGUCUAAAUAGCUACCCUAGGAUAUGUCCAUGCGA | 0.0199 µM | 0.0319 µM |  |  | 
ACAUCUUGUACGGCCGCCACUAACAGAUUCAGCGUCGGAGCCAACUACAUGAGGAUCACCCAUGUUAGGACCGGGUACUGUCCAC |  |  |  |  | apparent Kd [9]: 0.0177 µM; apparent Kd [10]: 0.0348 µM
ACAUGAGGAUCACCCAUGUAAAUGAUAUGUCACCAUGAUGUUAGAAGGAAAGCGGAAAGUCAAUUUUAGGAUAUAAUGUAUUGA |  |  | 0.0119 µM | 0.00851 µM | 
ACAUGAGGAUCACCCAUGUCUCGGGUGCCGGUUUUUACCUAGAGAAGGUGCGCAACGCUGUCACGCAAGGAUAUCUCACGAACA | 0.231 µM | 0.184 µM |  |  | 
ACCCAGACAUGAGGAUCACCCAUGUAAAUAGAGUACAUCAGGAGAAGGUUCAAAGGGCCUACCCGAAAGGAUAUCCUCGGCGUA |  |  | 0.0308 µM | 0.0257 µM | 
ACUAGCAUAGGAUAUCACCACAGGUACAUGAGGAUCACCCAUGUGAGACUAGCUAGCUGCUGAGAAGGAUGAAAGG | 0.0279 µM | 0.0236 µM |  |  | 
AGAAGCUAAUCCGGCUCAUACAUGAGGAUCACCCAUGUUUUCAGAAGGGAGUCCGUCGCACCGACUCAGGAUAUGAUUCAAGAA |  |  | 0.0156 µM | 0.0218 µM | 
AGAGUUAUUGAGAAGGAAACAUUGACAUGAGGAUCACCCAUGUACUUGGCUAAGGAGCCGAGUGUUUAGGAUAUCAUUCAGAUA |  |  | 0.0256 µM | 0.00933 µM | 
AGGAACGAAGGAUAUGAUGAAUAGUACAUGAGGAUCACCCAUGUGGCCACCUUAGACAUCUCAGAAGGACGAUACU | 0.0336 µM | 0.0251 µM |  |  | 
AGGAGACGCAAGGAGGAUAUUCAUAUGGUAACAUGAGGAUCACCCAUGUAGUUCUAGUUGGGACUGAAGAAGGCCUUGCUAGCGCA |  |  | 0.0217 µM | 0.0113 µM | 
AGGAUCCAGGAGAAGGCAACUGUAGUUUGGCAUUGAGGAUAUCCAAAGACCCGCUAGAUAGGAGCACAUGAGGAUCACCCAUGU |  |  | 0.0355 µM | 0.0191 µM | 
AGUACCAAUGAGGAUACCAGAGUGCGACGCCGAAACCUUGACAUGAGGAUCACCCAUGUACUCCCUUGGCAGCCUGUACUUGCCA |  |  |  |  | apparent Kd [11]: 0.0359 µM; apparent Kd [12]: 0.0826 µM
AGUUACAUGAGGAUCACCCAUGUCCGGUUGCGAGGACCGGUACGGCCGCCACUCGGGUACAUCCCAGAAAAUACUGAAUGCCUGC |  |  |  |  | apparent Kd [3]: 0.0554 µM; apparent Kd [4]: 0.051 µM
AUAAGUAUAGGAUAUACAGGUAAGCGUUCUUACCGAUCCAGACAUGAGGAUCACCCAUGUAGAAGGAUACGUCU | 0.00818 µM | 0.00787 µM |  |  | 
AUACCAUCCCAAGGAUAUGUUACCUAGACAUGAGGAUCACCCAUGUGAGAUUAGAGCUGUCGCGUACAGAAGGUGGUGAUGACA | 0.0253 µM | 0.0281 µM |  |  | 
AUAGCAUGAGUAGGAUAUUUUGAGCGUUGUGCAAAAGAAGGACUGACCGUGAUUAUAAUAUACAUGAGGAUCACCCAUGUUACA | 0.00942 µM | 0.00803 µM |  |  | 
AUAUCCUCAACAGGAUAUACACGUGACUAAAUGGUAGAAGGGUUAGCAGACGACAUGAGGAUCACCCAUGUUUAGGAUAAAGCG |  |  | 0.0107 µM | 0.00966 µM | 
AUAUGUUGAGGAUAUACAUGAGGAUCACCCAUGUAAUAUGAACGGAAUGAUUUAAGGAGUAGAAGGCAACACCA | 0.0128 µM | 0.0244 µM |  |  | 
AUCACUGUGAAAGAUACCAGCGCCCUACCUAUCUUCUGUUACAUGAGGAUCACCCAUGUUCGCCCUUGGCAGCUUGAGAUGGAUC |  |  |  |  | apparent Kd [11]: 0.049 µM; apparent Kd [12]: 0.0706 µM
AUCAUGAUUUUAGGAUAUAUGACGUUAUACAAUGGACAUGAGGAUCACCCAUGUAGUCGCGCUCUAUAGAAGGAAAGCUCAGUU | 0.0441 µM | 0.0365 µM |  |  | 

Sequence | apparent Kd [1] | apparent Kd [2] | apparent Kd [7] | apparent Kd [8] | also measured
AUCGGUAAAACUCAGGAUAUAGAAAUAGACACAUGAGGAUCACCCAUGUUAACUACACAAAGAAUCUAGAAGGGAGCAGGUGUCUA |  |  | 0.0782 µM | 0.0449 µM | 
AUGAGCUGAGGAUAUAUUAACCUGUACAUGAGGAUCACCCAUGUAGCGUGUAGAGUGAGAAUAGAAGGCAGACAUC | 0.0173 µM | 0.0129 µM |  |  | 
AUGAUGUAAGGAUAUUGCGCGAUGUUUACCAUUGGUCUGCACAAGAAGGUACAUGAGGAUCACCCAUGUGGGCC | 0.0279 µM | 0.0399 µM |  |  | 
AUGUCCUAAACGGCCGCCACUUACAUGAGGAUCACCCAUGUUUACCGAUAUGGUUGUUGCUUUCCAAGGACCGGGUUUAAUCUGC |  |  |  |  | apparent Kd [9]: 0.0126 µM; apparent Kd [10]: 0.0135 µM
CAAACAUUAUCAGGAUAUGUGCAAGAUCCGACAUGAGGAUCACCCAUGUUGCGGCAUCUCGGUUGACAGAAGGGAUCAUCGCCU |  |  | 0.0112 µM | 0.0101 µM | 
CAAUAUUUCCAGAAGGGCAAGCUAACACCAACUGCAGGAUAUGGUUUCAUACAACAUGAGGAUCACCCAUGUGGCACAGGUUCC |  |  | 0.0186 µM | 0.0172 µM | 
CAAUGAAACAUUCAGGAUAUGGUACAAGGAACAUGAGGAUCACCCAUGUCAAGAAAAGAAAAUCACCAGAAGGGAACAAGACAAAA |  |  | 0.0415 µM | 0.0323 µM | 
CAAUGACCCAAGGAUAUCUGCAGACGCGAGCCCAGAGAAGGUGGGACAUGAGGAUCACCCAUGUUCUCGUGUGA | 0.037 µM | 0.0731 µM |  |  | 
CACUACAUGAGGAUCACCCAUGUCUUCCGACGAGGACCGGUACGGCCGCCACUCGAACCUCCAACUAAUACCUCAACCGUCUGAU |  |  |  |  | apparent Kd [3]: 0.0805 µM; apparent Kd [4]: 0.0546 µM
CACUGACAUGAGGAUCACCCAUGUAUGCUCGACCAAGGAUAUUGAUCAGACAAGCAUACGCAAGAAGGUGGUGAGA |  |  | 0.222 µM | 0.105 µM | 
CAGACGUAGAUUACAUGAGGAUCACCCAUGUCAUACCAGAUCAGAAGGGUUCUAGAGCGUACUCAACAGGAUAUGAUAAGUCCC |  |  | 0.0183 µM | 0.0165 µM | 
CAGUGAAGAGGAUAUACAUGAGGAUCACCCAUGUACCGUGGUCCAUAUCAUAAUUCGAGUAGAAGGCUUAACCA | 0.114 µM | 0.108 µM |  |  | 
CAUCCUCUUUGACAUGAGGAUCACCCAUGUAUUGCAGUGACCAGAAGGCGUUCCCACAAAGUGGACGAGGAUAUGGAAAAGCCG | 0.193 µM | 0.184 µM |  |  | 
CAUUUACAUGAGGAUCACCCAUGUUAUUCUACCCAAGGAUAUCGGGAAAGUAGAACAAGUCGAGAAGGUGGUGCGC |  |  | 0.0295 µM | 0.0256 µM | 
CCAAACACUGGAGGAUAUGCAAGAACAUGAGGAUCACCCAUGUAGUAACGAUAAAGAAAACAAGCGCAGAAGGCCACAUCUCUA |  |  | 0.0142 µM | 0.00649 µM | 
CCAGCCCUUCUAGAUACCAGCUUUCAAUAUAAGACAACUCACAUGAGGAUCACCCAUGUUAGCCCUUGGCAGCUAAGAUCCACAA |  |  |  |  | apparent Kd [11]: 0.0521 µM; apparent Kd [12]: 0.0573 µM
CCCUCCAGAACGGCCGCCACUAAAGGGUUGUGUGCGACUCCGGAACAUGAGGAUCACCCAUGUCUUAGGACCGGGUUCCCUUCUA |  |  |  |  | apparent Kd [3]: 0.062 µM; apparent Kd [4]: 0.0565 µM
CCGCUUGCAGGAUAUACAUGAGGAUCACCCAUGUUAAGAGAACAGUAACAAAGCAUUUGUAGAAGGGCAAUACG | 0.00981 µM | 0.00919 µM |  |  | 
CCGUACCCGGAGAAGGAAGUCGUUGGAUGGCCAACAUGAGGAUCACCCAUGUGAUUUCAACUUACUUAGGAUAUCCAAAAUGAG |  |  | 0.0584 µM | 0.0241 µM | 
CCUCGUAAUGAGGAUAUUAGGAAUUCUGGUCCAUAAGAAGGCAUGACAUGAGGAUCACCCAUGUAGCGGAUGGG | 0.102 µM | 0.145 µM |  |  | 
CCUUAACAUGAGGAUCACCCAUGUCUGGAUACCAGAUACAGAUAAAUCCCUUGGCAGCCAAAAUAUGAAAGAAAUAAAAUAAGAA |  |  |  |  | apparent Kd [5]: 0.0413 µM; apparent Kd [6]: 0.0489 µM
CGAAACAUGAGGAUCACCCAUGUGUAGAUCCUGCAAGCAUAUAGAAGGUCGUCACUCCGUCACGCGAAGGAUAUAUUAAGUGCC | 0.21 µM | 0.168 µM |  |  | 
CGAGUGUGAGGAUAUCAGUUCAAUAGGGCUACGCCGUGUCGUGAGAAGGCACAUGAGGAUCACCCAUGUAAUAA | 0.0583 µM | 0.122 µM |  |  | 
CGCGGAACAUGAGGAUCACCCAUGUUAUGUAACAGCAAACUAAGAAGGCGUUAUAUAAGUAUGGACGAGGAUAUUAGCUUGAGU |  |  | 0.0243 µM | 0.0088 µM | 
CGGCAUGGAACAGGAUAUGGGUAAUUCAUUUGACCAGAAGGGUUCUUCAGCAGCCGUUGCACAUGAGGAUCACCCAUGUCAUAU |  |  | 0.0297 µM | 0.01 µM | 
CGGGUGUAGACAGGAUAUGCAAAUAAAGGUGAAGCAGAAGGGUCACAUGAGGAUCACCCAUGUCACUAAAUUGGCGGUAUAAGA | 0.039 µM | 0.159 µM |  |  | 
CGUACAGUCGAAGGAUAUUCGCGGGAGUUUGCCGAAGAAGGUCGCUAGUAGGGUGACAUGCUGUGACAUGAGGAUCACCCAUGU | 0.165 µM | 0.239 µM |  |  | 
